Experimental data published in the EternaBench riboswitch data.

Tested on: MS2 coat protein
Experiment: apparent Kd, MS2 coat protein; higher = weaker binding; RNA-MaP array; FMN 200 µM where present
Summary of the method: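 Designs on Illumina sequencing-chip clusters, transcribed by stalled E. coli RNA polymerase, were exposed to SNAP-549-labelled MS2 coat protein in doubling steps from 0.7 or 1.5 nM up to 3 µM, without and then with constant ligand. The buffer held 100 mM Tris-HCl pH 7.5, 80 mM KCl, 4 mM MgCl2, BSA, DTT, yeast tRNA and Tween-20. Apparent Kd values are medians of filtered per-cluster binding-curve fits to green signal normalised to red-channel RNA signal and control-cluster median Fmax.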

[1] = designed as: OFF switch for flavin mononucleotide, no ligand
[2] = ligand present: flavin mononucleotide, designed as: OFF switch for flavin mononucleotide
[3] = designed as: ON switch for flavin mononucleotide, no ligand
[4] = ligand present: flavin mononucleotide, designed as: ON switch for flavin mononucleotide

| Sequence | apparent Kd [1] | apparent Kd [2] | apparent Kd [3] | apparent Kd [4] |
| --- | --- | --- | --- | --- |
| AAGUAUAAGGGCAUUAAACAUGAGGAUCACCCAUGUACAAUAGAGGAUAUGCAUUUUGGUUUAGAGUAGAAGGUUAGAGAAAAU | 28.2 nM | 33.5 nM |  |  |
| UGUUCAUCAUCAGGAUAUUAACGUGGGCUACUUUAAGAAGGGAUAGUGGGAGAGGAUGUGAAACAUGAGGAUCACCCAUGUUGU |  |  | 13.4 nM | 10.3 nM |
| GGUGCGUAUGUGAGGAUAUGCUGGUCCUUGGAUCAGCAGAAGGCACAUGAGGAUCACCCAUGUGGUGUCGUACG | 68.9 nM | 516 nM |  |  |
| UUGGACGUCGUAGGAUAUGUAGGAUAUUCCUACAUGAGGAUCACCCAUGUUGACAUGGAAGGAGGACAGAAGGACGAUGUCCAU |  |  | 524 nM | 23.3 nM |
| AAUGGCGUGAUAAUGCUAAUUAAAACAUGAGGAUCACCCAUGUAGGAUAUCCUACCGAAAUGGUAGGAGAAGGACAAGCAAUGA | 44.1 nM | 46.6 nM |  |  |
| AAGAAACAUGAGGAUCACCCAUGUGAGAAUAUGGGAGGAUAUACAAGGACGUAAGUCAAGGUAGAAGGCCUAAGAA |  |  | 171 nM | 29.7 nM |
| AGCCGCUUAGGAUAUACCUAGAUUCUUCCGCGCUGUACGGUACAUGAGGAUCACCCAUGUAGAAGGAGGUGGCA | 23.5 nM | 29.7 nM |  |  |
| ACAUACAUUCGAGGAUAUCGGUGAUUAAUUUUACGAGAAGGCGAUUUAAGAUAUAAUAUUUUAGACAUGAGGAUCACCCAUGUA |  |  | 25.3 nM | 23.1 nM |
| AGAGCGAUAGGAUAUACAUGAGGAUCACCCAUGUUAAAAGUGGAAUCCUUGGACGCAUGUAGAAGGAUUGCGCC | 49.7 nM | 94.2 nM |  |  |
| UGUUUUUUGGGAGGAUAUGUAAAUUUAAACAUGAGGAUCACCCAUGUGGAUCACCCAUGUAGAUAAUAGAAGGCCCUUUUUUUU | 55.3 nM | 36.5 nM |  |  |
| ACACAUGAGGAUCACCCAUGUAGUAAUAGCUUCCGGACCUCACAGGAUAUAUGCAAGUUCGUUGCGUAGAAGGGUGAACUCUAA |  |  | 89 nM | 92.5 nM |
| UUUGUUUAUGUGAGGAUAUACUGUUUGUUUUGUUUGUAGAAGGUACAUGAGGAUCACCCAUGUUUUGUUUUUUU | 22.8 nM | 20.5 nM |  |  |
| UGUAUGUAGGCAGGAUAUACAUGAAUAUAUAUGAUGUAGUAUGAUGUAACAUGAGGAUCACCCAUGUAGAAGGGCCGGUGUAUG | 69.2 nM | 154 nM |  |  |
| CUCAUGUGCGUCGGCAAGUUAACACAGGAUAUCCGAGAAAACAUGAGGAUCACCCAUGUAACUUCGGAGAAGGGUGAUGAGAGA |  |  | 64.9 nM | 23.1 nM |
| CAUGUCCUCGCAGGAUAUGCUGGACUUUGUCCAGCAGAAGGGUGAUAACAUGAGGAUCACCCAUGUGGACAUGAUAUAUUUAAU |  |  | 28.1 nM | 1720 nM |
| UGAUAGGACAGAGGAUAUACGGAUAGGAUCUACUAUCUUCCUUAAAUAACAUGAGGAUCACCCAUGUAGAAGGCUGUCCUAUCU | 18.2 nM | 65.2 nM |  |  |
| UGUCGGAGCAGAGGAUAUUACAUGAGGAUCACCCAUGUAUUAAAUGGAAGCUGGAAACAGCAAUGUAAGAAGGCUGCUCCGACA | 59.2 nM | 311 nM |  |  |
| AGACCAGUUCUAGGAUAUGUGUGACGUGAGUAAACAGAAGGAGAACAUGAGGAUCACCCAUGUGGGCCAAUCAUCCUCACGUGG | 44.9 nM | 371 nM |  |  |
| CAUUCCAGGUAGAAGGGAUUACUACAUGAGGAUCACCCAUGUCGAUUGGUCAGGAUAUGCCUGUCACGACGCGUGAUGCUAAAA |  |  | 382 nM | 187 nM |
| UAUAUACAUGAGGAUCACCCAUGUAAGGAUAUGCAUUAUUAUUAUUAUUAUUAUUAUUGCAGAAGGUACAAUAU | 40.7 nM | 39.3 nM |  |  |
| UUGGACAGCUAGAGCUGUUAAGUACAUGAGGAUCACCCAUGUCAGGAUAUCCUUCCGCAAUGCGAGGAGAAGGGACAGGGUCCC | 64.7 nM | 149 nM |  |  |
| GGAUAGGACAGAGGAUAUACAGAUAGGAUCUACUAUCAAACAUUCCUGACAUGAGGAUCACCCAUGUAGAAGGCUGUCCUAUCG | 22.7 nM | 75.4 nM |  |  |
| UUGUUAUAUGUAGGAUAUGCAUAUUAUUAUUGUGCAGAAGGACAUGAGGAUCACCCAUGUAUAUUAUUAUUAUAUAUUAUAUAU | 31.4 nM | 46 nM |  |  |
| AUCAGCUCGUUAGGAUAUACGUCACUGCGUCAGCAGUGUGGUAAGAUCACAUGAGGAUCACCCAUGUAGAAGGGACGAGCUGAU | 12.8 nM | 94.2 nM |  |  |

| Sequence | apparent Kd [1] | apparent Kd [2] | apparent Kd [3] | apparent Kd [4] |
| --- | --- | --- | --- | --- |
| AUACAUGAGGAUCACCCAUGUUACUGGGUCUAUAUAGAACGUAGAAGGAUGUAUUGAAGAAGAUCAUAGGAUAUACUUUAUAGU | 49.9 nM | 38.9 nM |  |  |
| ACGGCAAUCGCAGGAUAUGGUUACAUGAGGAUCACCCAUGUCUAGGGUCUAAUUAGGUAUAACUACCAGAAGGGCGAAGGCCUA | 53.5 nM | 66 nM |  |  |
| UGUCUAUUUGAAGGAUAUCUAAGCAUAAACCGUAGAGAAGGUCAAUUAUACAUGAGGAUCACCCAUGUUGAGAUUGAUGGGUUU | 16.9 nM | 17.8 nM |  |  |
| CAGUACUGAGGAUAUACAUGAGGAUCACCCAUGUGUUCCAGCUAGGAAACUAGCUAAAGUAGAAGGCAGUACUG | 21.9 nM | 424 nM |  |  |
| UCAUACGUUGAGGAUAUGUCAGUUAGUAUAUUUACAGAAGGCGAUACAUGAGGAUCACCCAUGUUUAUGGGCAU | 219 nM | 298 nM |  |  |
| GAAGCACGCAUUAACAUGAGGAUCACCCAUGUGAAAACACGUGAGGAUAUCGAUCUGAAGAAGAUCGAGAAGGCACCGUGCUAA |  |  | 5.53 nM | 5.11 nM |
| AAAUUCCUCACAGGAUAUCCUACAUGAGGAUCACCCAUGUACUAACUGAGCGAAUUGCAACAAAAGGAGAAGGGUGAGGUGAAG |  |  | 31.5 nM | 6.35 nM |
| CCGGAAAUGUAGGAUAUAGGAGUCGAUAGACACCUAGAAGGGCAUACAUGAGGAUCACCCAUGUGUCCUACCGG | 13.7 nM | 15.8 nM |  |  |
| CAUGACGAAGGAUAUACAUGAGGAUCACCCAUGUGGUCAUGGAAUUACGUGUUCUCGCGUAGAAGGUUGUAGAG | 11.3 nM | 12.8 nM |  |  |
| GGCUGUCGGUCGGGUCAUCCACAUGAGGAUCACCCAUGUAGGAGAAGGGUCCGCCAGGCUUGUGGAUAGGAUAUCCUAGAAUGA | 5.45 nM | 5.52 nM |  |  |
| UUAAUGAUGUAAGGAUAUACAUGAGGAUUUCUCGUAGAAGGUACAAGACAUGAGGAUCACCCAUGUGUCGCUCCGUAGAGCGUA |  |  | 288 nM | 302 nM |
| GAAUAGGCAGGAUAUACAUGAGGAUCACCCAUGUGCUUGCGAUCGGCAAGCGAACAACGUAGAAGGGCCUUAAC | 16.2 nM | 37.3 nM |  |  |
| UAAAUGUGAGGAUAUCAGGUGUGCUAGCAUACUGGUACAUCUGAGAAGGCACAUGAGGAUCACCCAUGUUCCUU | 16.8 nM | 52.4 nM |  |  |
| UAUUGACAAGGAUAUUUGCGUAGUAACAUGAGGAUCACCCAUGUGAUACUAUGGAGCUCGAAAGAAGGUGUGCGAG | 20.5 nM | 22.8 nM |  |  |
| GGUGGACAUGAGGAUCACCCAUGUGAGGAUAUCGGCUGUCUACUCGCUGACGGCUGCUCGAGAAGGCGCAUUGU | 45.4 nM | 61.5 nM |  |  |
| CCGAUGAGAGUCGGGCUACAUGAGGAUCACCCAUGUGCUUCACAGGAUAUGGUACGUAGUGAGUUCCAGAAGGGUGAUUAAUCU |  |  | 316 nM | 48.7 nM |
| UACAGCGUAGAUAAUUAUGUUACAUGAGGAUCACCCAUGUCAUAGGAUAUGCAGUGGAAUACACUGCAGAAGGAUGCAUCGCUG | 14.7 nM | 18.5 nM |  |  |
| ACAUACAUUCGAGGAUAUCGGUGAGAAAUUUUACGAGAAGGCGAUUCAUGAUUUAUUAUUUUGGACAUGAGGAUCACCCAUGUA |  |  | 83.5 nM | 34.1 nM |
| ACCGACACUUACAUGAGGAUCACCCAUGUGUGUAAUCGGACACAGGAUAUCCAUGGUAAGUAUCGGGAGAAGGGUGGAAAGAAA |  |  | 88.9 nM | 233 nM |
| UGUCGGAGCAGAGGAUAUUACAUGAGGAUCACCCAUGUAUGAACCAAUAGCUGGAAACAGCAAUGUCAGAAGGCUGCUCCGACA | 5 nM | 5.06 nM |  |  |
| ACGAAGAUACAGAAGGGUAAAGUAGUUAAUUAUAAGUAGGAAAUGCUCUACAGGAUAUGUUAGACAUGAGGAUCACCCAUGUAC |  |  | 30.7 nM | 13.1 nM |
| UGGGUAAAUGUAGGAUAUCUAUAUUAAUAAUAUGGAGAAGGACAUGAGGAUCACCCAUGUACAGGGAAUUACCCAUUUCCUCUC | 275 nM | 556 nM |  |  |
| GGUGCGUAUGUGAGGAUAUGCUGGUCCUUGGAUCAGCAGAAGGCACAUGAGGAUCACCCAUGUGGUGUCGUCCC | 426 nM | 21.1 nM |  |  |
| CUUUCGUGAGGAUAUCAGUAGUAAAAAUAUAAAAUUACUACUGAGAAGGCACAUGAGGAUCACCCAUGUUCCUC | 26 nM | 150 nM |  |  |
